In ChEMBL document CHEMBL4364265, “Oridonin derivatives as potential anticancer drug candidates triggering apoptosis through mitochondrial pathway in the liver cancer cells” (Eur J Med Chem, 2019):
The source made the active and inactive calls. The calls are words filed in the database; no cut-off is given here.

Assays:
HepG2 [1] = test: Antiproliferative activity against human HepG2 cells incubated for 72 hrs by CCK8 cells; format: functional, cell-based; conditions: HepG2, 72 h
In short: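 CCK-8 proliferation assay. 10,000 cells per well were preincubated 24 h at 37 °C with 5% CO2, then given compound dissolved in DMSO and incubated 72 h. CCK-8 was added for 4 h and absorbance read at 450 nm. IC50 was taken from dose-response curves as mean ± SEM of at least three independent experiments, with paclitaxel as positive control. HepG2 and L-O2 were grown in DMEM/10% FBS; A549 and RPMI-8226 in RPMI 1640/10% FBS.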

PLC-PRF-5 [2] = test: Induction of cell cycle arrest in human PLC/PRF/5 cells assessed as accumulation at G1 phase at 0.25 uM incubated for 24 hrs by PI staining based flow cytometric analysis (reference value: 34.78%); format: functional
PLC-PRF-5 [3] = test: Induction of cell cycle arrest in human PLC/PRF/5 cells assessed as accumulation at G2 phase at 0.25 uM incubated for 24 hrs by PI staining based flow cytometric analysis (reference value: 18.05%); format: functional
PLC-PRF-5 [4] = test: Induction of cell cycle arrest in human PLC/PRF/5 cells assessed as accumulation at G2 phase at 1 uM incubated for 24 hrs by PI staining based flow cytometric analysis (reference value: 18.05%); format: functional
HepG2 [5] = test: Induction of cell cycle arrest in human HepG2 cells assessed as accumulation at G2 phase at 0.25 uM incubated for 24 hrs by PI staining based flow cytometric analysis (reference value: 25.55%); format: functional
HepG2 [6] = test: Induction of cell cycle arrest in human HepG2 cells assessed as accumulation at S phase at 0.5 uM incubated for 24 hrs by PI staining based flow cytometric analysis (reference value: 35.46%); format: functional
HepG2 [7] = test: Induction of cell cycle arrest in human HepG2 cells assessed as accumulation at G2 phase at 0.5 uM incubated for 24 hrs by PI staining based flow cytometric analysis (reference value: 25.55%); format: functional
HepG2 [8] = test: Induction of cell cycle arrest in human HepG2 cells assessed as accumulation at S phase at 1 uM incubated for 24 hrs by PI staining based flow cytometric analysis (reference value: 35.46%); format: functional
PLC-PRF-5 [9] = test: Induction of apoptosis in human PLC/PRF/5 cells assessed as shrunken chromatin at 0.25 to 1 uM incubated for 24 hrs by Hoechst 33258 dye based fluorescence microscopic method; format: functional, cell-based
In short: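 About 2 × 10^4 cells per well were plated overnight and treated 24 h with 0, 0.25, 0.5 or 1 µM compound. Cells were fixed in 4% paraformaldehyde for 30 min at room temperature, stained with 20 µg/mL Hoechst 33258 for 20 min at 37 °C, and imaged by fluorescence microscopy.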

PLC-PRF-5 [10] = test: Induction of apoptosis in human PLC/PRF/5 cells assessed as early apoptotic cells at 0.5 uM incubated for 24 hrs by annexin V staining based cell counting method (reference value: 5.65%); format: functional
PLC-PRF-5 [11] = test: Induction of apoptosis in human PLC/PRF/5 cells assessed as necrotic cells at 0.5 uM incubated for 24 hrs by annexin V staining based cell counting method (reference value: 0.59%); format: functional
PLC-PRF-5 [12] = test: Induction of apoptosis in human PLC/PRF/5 cells assessed as late apoptotic cells at 1 uM incubated for 24 hrs by annexin V staining based cell counting method (reference value: 4.81%); format: functional
HepG2 [13] = test: Induction of apoptosis in human HepG2 cells assessed as live cells at 0.25 uM incubated for 24 hrs by annexin V staining based cell counting method (reference value: 87.35%); format: functional
HepG2 [14] = test: Induction of apoptosis in human HepG2 cells assessed as early apoptotic cells at 1 uM incubated for 24 hrs by annexin V staining based cell counting method (reference value: 3.60%); format: functional
PLC-PRF-5 [15] = test: Induction of ROS generation in human PLC/PRF/5 cells by DCFH-DA staining-based flow cytometric analysis; format: functional, cell-based
In short: (§1)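 Cells were treated with 0, 0.25, 0.5 or 1 µM compound, stained with 10 µM DCFH-DA for 20 min at 37 °C, washed three times, resuspended in PBS and read by flow cytometry. Data are mean ± SD of three independent experiments.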

HepG2 [16] = test: Induction of ROS generation in human HepG2 cells at 1 uM by DCFH-DA staining-based flow cytometric analysis relative to control; format: functional; in short: as §1
PLC-PRF-5 [17] = test: Induction of apoptosis in human PLC/PRF/5 cells assessed as down regulation of Bcl2 protein expression level incubated for 24 hrs by Western blot analysis; format: functional, cell-based
In short: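 Cells were treated 24 h in DMEM with 0, 0.25, 0.5, 1.0 or 1.25 µM compound. Adherent and floating cells were lysed in RIPA on ice and protein measured by BCA. Equal protein was run on 7.5–12.5% SDS-PAGE and transferred to PVDF. Membranes were blocked in 5% milk/PBST, incubated with primary antibody overnight at 4 °C, and detected by ECL.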

PLC-PRF-5 [18] = test: Induction of apoptosis in human PLC/PRF/5 cells assessed as upregulation of cleaved caspase 3 protein expression level incubated for 24 hrs by Western blot analysis; format: functional, cell-based
In short: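 After 24 h exposure (0, 0.25, 0.5, 1.0 and 1.25 µM), adherent plus floating cells collected, lysed in RIPA on ice 30 min, protein quantified by BCA; equal protein run on 7.5–12.5% SDS gels, transferred to PVDF, blocked 30 min in 5% milk/PBST, primary antibody overnight at 4 °C, ECL detection.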

PLC-PRF-5 [19] = test: Antitumour activity against human PLC/PRF/5 cells xenografted in nude mouse assessed as tumour growth inhibition at 10 mg/kg, iv administrated once every 3 days for 4 weeks; format: functional, organism-based
In short: (§2)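 PLC/PRF/5 xenograft. 2 × 10^7 cells in 0.2 mL saline were injected s.c. into the right forelimb of nude mice. At about 120 mm3, mice were randomized into 3 groups of 6 and dosed i.v. at 10 mg/kg once every three days for 4 weeks. Vehicle was 10% N-methylpyrrolidone/12% Tween-80/78% saline. Volume (a×b²/2) and body weight were recorded daily, and tumors were excised and weighed at the end.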

PLC-PRF-5 [20] = test: Antitumour activity against human PLC/PRF/5 cells xenografted in nude mouse assessed as reduction in tumour weight at 10 mg/kg, iv administrated once every 3 days for 4 weeks relative to control; format: functional; set-up: scale not given: the % may be the effect or the level left; in short: as §2
[21] = Half life in human plasma measured for 5 to 120 mins by LC-MS/MS analysis; format: ADME, cell-free
In short: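 Compound at an initial 5000 ng/mL was incubated in human plasma at 37 °C. 100 µL aliquots were taken at 0–120 min and extracted with methanol plus tyrosine internal standard, then centrifuged and filtered. Extracts were analysed by LC-MS/MS on a triple-quadrupole instrument with ESI.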

Q: Which IC50 (HepG2 [1]) does the source give for `C=C1C(=O)[C@]23[C@H](OC(=O)/C=C/c4ccc(OC)cc4)[C@H]1CC[C@H]2[C@@]12CO[C@]3(O)[C@@H](O)[C@@H]1C(C)(C)CC[C@@H]2O` here?
A: 1360 nM

Q: What about the Activity (PLC-PRF-5 [2]) of the same molecule?
A: 37.17%

Q: And the Activity (PLC-PRF-5 [3])?
A: 12.59%

Q: And the Activity (PLC-PRF-5 [4])?
A: 6.11%

Q: And the Activity (HepG2 [5])?
A: 24.78%

Q: And the Activity (HepG2 [6])?
A: 34.53%

Q: And the Activity (HepG2 [7])?
A: 23.84%

Q: What about the Activity (HepG2 [8]) of the same molecule?
A: 30.88%

Q: And the Activity (PLC-PRF-5 [9])?
A: Active

Q: What about the Activity (PLC-PRF-5 [10]) of the same molecule?
A: 16.04%

Q: And the Activity (PLC-PRF-5 [11])?
A: 0.82%

Q: What about the Activity (PLC-PRF-5 [12]) of the same molecule?
A: 36.66%

Q: What about the Activity (HepG2 [13]) of the same molecule?
A: 81.95%

Q: What about the Activity (HepG2 [14]) of the same molecule?
A: 21.8%

Q: What about the Activity (PLC-PRF-5 [15]) of the same molecule?
A: Dose-dependent effect

Q: And the “fold change (FC)” value (HepG2 [16])?
A: 3

Q: And the Activity (PLC-PRF-5 [17])?
A: Dose-dependent effect

Q: What about the Activity (PLC-PRF-5 [18]) of the same molecule?
A: Dose-dependent effect

Q: What about the TGI (PLC-PRF-5 [19]) of the same molecule?
A: Active

Q: And the Activity (PLC-PRF-5 [20])?
A: 38.1%

Q: And the half-life [21]?
A: 2 h
